Measurements collected from several papers.
Compare with care: the assays were run in different laboratories.
Target: SRSF protein kinase 3 (SRPK3, Homo sapiens, UniProt Q9UPE1)

SMILES | assay | setting | remaining binding [%]
F[C@@H]1CCN(c2nccc(-c3cnn4ncccc34)n2)C1 | binding | 1 µM | 100
COc1cnc(Nc2cccc(S(N)(=O)=O)c2)nc1N1CCN(c2ccccc2)CC1 | binding, competition with immobilised ligand | 1 µM | 95
COc1ncc2cc3ccccc3nc2c1C#N | cell-free assay, competition with immobilised ligand | 5 µM | 98
CCC(=N\O)/C(C)=C/c1ccc(F)cc1 | cell-free assay, competition with immobilised ligand | 1 µM | 91
C[C@@H]1CN(c2ccc3ncc(-c4ccc5[nH]nc(C6CC6)c5c4)n3n2)C[C@H](C)O1 | binding, competition with immobilised ligand | 50 nM | 97
CS(=O)(=O)N1CCCC(NC(=O)[C@H](CCC2CCCCC2)NC(=O)c2ccc(CNC(=O)c3cnc4ccccn34)cc2)C1 (stereo partly drawn) | cell-free assay, competition with immobilised ligand | 0.1 µM | 100
Cc1cnn2ncc(-c3ccnc(N(C)C)n3)c2c1 | binding | 1 µM | 56
CC(C)(C)c1ccc(-c2nc(CBr)nn2-c2cccc(O)c2)cc1 | cell-free assay, competition with immobilised ligand | 10 µM | 100
CN(C)c1nccc(-c2cnn3ncccc23)n1 | binding | 1 µM | 92
CC(=O)N1CCC(c2ccc(C(=O)NC3=NCCN3)cc2C(F)(F)F)CC1 | cell-free assay, competition with immobilised ligand | 1 µM | 100
O=C(c1ccc(Nc2ncc(Cl)c(-c3cc4ccccc4s3)n2)cc1)N1CCC(N2CCCC2)CC1 | binding, competition with immobilised ligand | 1 µM | 100
O=C(NCC1CCOCC1)c1n[nH]cc1NC(=O)c1c(F)cccc1F | binding, competition with immobilised ligand | 1 µM | 83
C[C@H](NC(=O)c1cnc2n1[C@](C)(Cc1ccc(C#N)cc1)C(=O)N2c1cc(Cl)c(F)c(Cl)c1)C(=O)NC1(c2ccccn2)CC1 | cell-free assay, competition with immobilised ligand | 1 µM | 100
N#Cc1ccccc1CSc1nnc2c(n1)[nH]c1ccccc12 | binding, competition with immobilised ligand | 10 µM | 75
CN(c1nccc(-c2cnn3ncccc23)n1)C1CC1 | binding | 1 µM | 83
O=C(c1ccc(Nc2nccc(-c3cc4ccccc4s3)n2)cc1)N1CCC(N2CCCC2)CC1 | binding, competition with immobilised ligand | 1 µM | 100
c1cncc(-c2cccc(Nc3nccc(NC4CCCCC4)n3)c2)c1 | binding, competition with immobilised ligand | 10 µM | 55
CCCOc1ccc([C@@H]2[C@@H](C(=O)O)[C@H](c3ccc4c(c3)OCO4)CN2CC(=O)Nc2c(CC)cccc2CC)cc1 | cell-free assay, competition with immobilised ligand | 1 µM | 93
c1cnn2ncc(-c3ccnc(N4CCC45COC5)n3)c2c1 | binding | 1 µM | 66
Cc1c(C(=O)O)cc(-c2ccc(C3CCNCC3)cc2)c2ccc(-c3ccc(C(F)(F)F)cc3)cc12 | binding, competition with immobilised ligand | 1 µM | 100
C[C@@H]1CCN(c2nccc(-c3cnn4ncccc34)n2)C1 | binding | 1 µM | 55
CCCCN(CCCC)C(=O)CN1C[C@@H](c2cc(OC)c3c(c2)OCO3)[C@H](C(=O)O)[C@H]1CC(C)(C)CCC | cell-free assay, competition with immobilised ligand | 1 µM | 100
N[C@@H]1CCN(c2nccc(-c3cnn4ncccc34)n2)C1 | binding | 1 µM | 81
O=C(c1ccc(Nc2ncc(Cl)c(-c3ccc(Cl)s3)n2)cc1)N1CCC(N2CCCC2)CC1 | binding, competition with immobilised ligand | 1 µM | 100
